Measurements taken from PMC3537910 (European journal of nuclear medicine and molecular imaging, 2012).
Values joined by “and” are separate entries in the source; they are usually repeats but may differ in a detail not shown here. Equal entries are not always repeated.

Columns and labels:
mGluR1 [1] = target: T1, mGluR1 (Rattus norvegicus, UniProt P23385); test: pharmacological validation: blocking of LY2428703 tracer specific binding; type: in vivo; conditions: i.v. administration, LY2428703 as non-labeled tracer
T1 sequence (P23385 19-1199): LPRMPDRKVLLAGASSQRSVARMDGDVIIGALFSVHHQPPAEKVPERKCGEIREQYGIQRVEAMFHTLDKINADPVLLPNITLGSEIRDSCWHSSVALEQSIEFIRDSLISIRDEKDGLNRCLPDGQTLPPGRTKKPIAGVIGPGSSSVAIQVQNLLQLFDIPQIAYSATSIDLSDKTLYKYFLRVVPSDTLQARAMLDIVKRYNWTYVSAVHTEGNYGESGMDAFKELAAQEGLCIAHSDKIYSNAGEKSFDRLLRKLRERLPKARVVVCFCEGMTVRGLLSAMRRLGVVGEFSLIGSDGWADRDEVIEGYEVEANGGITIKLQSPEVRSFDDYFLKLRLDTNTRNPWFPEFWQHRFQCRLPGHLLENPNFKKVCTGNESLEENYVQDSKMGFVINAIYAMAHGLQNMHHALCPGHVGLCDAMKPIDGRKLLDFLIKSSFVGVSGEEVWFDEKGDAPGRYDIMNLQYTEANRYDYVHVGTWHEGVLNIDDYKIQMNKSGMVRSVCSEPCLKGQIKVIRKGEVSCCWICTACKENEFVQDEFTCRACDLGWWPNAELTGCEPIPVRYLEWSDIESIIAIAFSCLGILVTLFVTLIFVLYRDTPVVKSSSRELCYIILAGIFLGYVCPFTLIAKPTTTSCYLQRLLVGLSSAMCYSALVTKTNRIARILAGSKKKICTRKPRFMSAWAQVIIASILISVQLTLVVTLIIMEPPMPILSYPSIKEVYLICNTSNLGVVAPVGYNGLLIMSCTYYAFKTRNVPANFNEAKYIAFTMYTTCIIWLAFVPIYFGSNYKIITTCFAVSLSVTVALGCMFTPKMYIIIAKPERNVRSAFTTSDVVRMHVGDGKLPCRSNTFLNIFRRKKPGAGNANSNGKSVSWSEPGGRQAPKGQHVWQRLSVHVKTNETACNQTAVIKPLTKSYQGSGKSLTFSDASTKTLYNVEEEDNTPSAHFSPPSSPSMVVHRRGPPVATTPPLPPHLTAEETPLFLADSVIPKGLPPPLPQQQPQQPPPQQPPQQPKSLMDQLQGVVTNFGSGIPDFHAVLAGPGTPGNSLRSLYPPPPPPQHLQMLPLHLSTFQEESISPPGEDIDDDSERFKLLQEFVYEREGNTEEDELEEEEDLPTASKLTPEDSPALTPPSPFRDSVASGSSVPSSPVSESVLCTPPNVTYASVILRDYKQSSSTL

[2] = metabolic stability in liver microsomes, mouse; type: in vitro ADME; conditions: mouse hepatic microsomes, 30 minutes, n = 3
[3] = metabolic stability in liver microsomes, dog; type: in vitro ADME; conditions: dog hepatic microsomes, 30 minutes, n = 3
mGluR1 [4] = target: T2, mGluR1 (Homo sapiens, UniProt Q13255); type: cell-based; conditions: from IC50 8.9 and 118 nM
T2 sequence (Q13255 19-1194): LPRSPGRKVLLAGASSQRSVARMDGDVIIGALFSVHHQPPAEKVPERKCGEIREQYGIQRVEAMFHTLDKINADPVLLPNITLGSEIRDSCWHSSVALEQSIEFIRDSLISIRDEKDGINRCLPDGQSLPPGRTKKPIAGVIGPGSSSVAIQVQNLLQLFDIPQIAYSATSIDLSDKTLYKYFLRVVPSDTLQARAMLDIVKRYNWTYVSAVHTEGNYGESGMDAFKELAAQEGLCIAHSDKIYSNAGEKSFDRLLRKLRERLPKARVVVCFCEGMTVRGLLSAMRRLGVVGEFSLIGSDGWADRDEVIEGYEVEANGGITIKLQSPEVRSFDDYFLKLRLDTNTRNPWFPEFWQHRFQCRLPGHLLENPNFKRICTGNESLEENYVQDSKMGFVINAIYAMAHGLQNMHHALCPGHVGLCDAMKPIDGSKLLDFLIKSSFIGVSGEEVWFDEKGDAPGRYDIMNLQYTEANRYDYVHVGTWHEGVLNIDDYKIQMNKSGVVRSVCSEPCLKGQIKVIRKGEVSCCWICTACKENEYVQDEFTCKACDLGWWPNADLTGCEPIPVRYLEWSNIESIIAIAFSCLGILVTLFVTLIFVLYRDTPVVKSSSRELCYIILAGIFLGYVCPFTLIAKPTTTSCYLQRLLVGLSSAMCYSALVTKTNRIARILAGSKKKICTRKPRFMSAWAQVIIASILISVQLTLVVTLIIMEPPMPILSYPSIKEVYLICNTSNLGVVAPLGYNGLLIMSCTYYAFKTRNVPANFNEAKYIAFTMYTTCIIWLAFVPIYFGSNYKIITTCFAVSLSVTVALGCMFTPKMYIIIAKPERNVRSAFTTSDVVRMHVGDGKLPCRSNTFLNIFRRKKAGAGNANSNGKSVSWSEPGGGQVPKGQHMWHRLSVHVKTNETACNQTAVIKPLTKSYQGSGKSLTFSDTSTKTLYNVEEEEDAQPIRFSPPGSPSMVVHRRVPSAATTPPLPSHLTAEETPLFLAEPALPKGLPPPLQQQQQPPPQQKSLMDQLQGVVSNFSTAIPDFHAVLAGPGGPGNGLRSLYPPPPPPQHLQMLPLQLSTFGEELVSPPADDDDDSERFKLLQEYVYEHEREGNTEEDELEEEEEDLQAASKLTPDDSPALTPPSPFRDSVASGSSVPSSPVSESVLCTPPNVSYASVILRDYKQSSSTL
Procedure, shortened: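 Calcium mobilization was measured in cells expressing individual human mGlu receptors (1, 2, 3, 4, 5, 7, 8). Agonism: % stimulation by test compound alone relative to maximal glutamate response. Antagonism: % inhibition of the EC90 glutamate response. Potentiation: % increase of an EC10 glutamate response relative to the ECmax response.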

mGluR1 [5] = target: T2, mGluR1; test: competition binding assay with 3H-LSN456066, human; conditions: humans
[6] = LC-MS/MS rat brain kinetic analysis with non-labeled tracer; type: in vivo; conditions: 10 μg/kg dose, 15 minutes
[7] = mouse, in vivo
human P-gp = human P-gp (Homo sapiens, UniProt P08183); test: P-gp substrate identification in MDCK cells transfected with wild-type MDR1; type: in vitro ADME
human P-gp, sequence (P08183 whole entry): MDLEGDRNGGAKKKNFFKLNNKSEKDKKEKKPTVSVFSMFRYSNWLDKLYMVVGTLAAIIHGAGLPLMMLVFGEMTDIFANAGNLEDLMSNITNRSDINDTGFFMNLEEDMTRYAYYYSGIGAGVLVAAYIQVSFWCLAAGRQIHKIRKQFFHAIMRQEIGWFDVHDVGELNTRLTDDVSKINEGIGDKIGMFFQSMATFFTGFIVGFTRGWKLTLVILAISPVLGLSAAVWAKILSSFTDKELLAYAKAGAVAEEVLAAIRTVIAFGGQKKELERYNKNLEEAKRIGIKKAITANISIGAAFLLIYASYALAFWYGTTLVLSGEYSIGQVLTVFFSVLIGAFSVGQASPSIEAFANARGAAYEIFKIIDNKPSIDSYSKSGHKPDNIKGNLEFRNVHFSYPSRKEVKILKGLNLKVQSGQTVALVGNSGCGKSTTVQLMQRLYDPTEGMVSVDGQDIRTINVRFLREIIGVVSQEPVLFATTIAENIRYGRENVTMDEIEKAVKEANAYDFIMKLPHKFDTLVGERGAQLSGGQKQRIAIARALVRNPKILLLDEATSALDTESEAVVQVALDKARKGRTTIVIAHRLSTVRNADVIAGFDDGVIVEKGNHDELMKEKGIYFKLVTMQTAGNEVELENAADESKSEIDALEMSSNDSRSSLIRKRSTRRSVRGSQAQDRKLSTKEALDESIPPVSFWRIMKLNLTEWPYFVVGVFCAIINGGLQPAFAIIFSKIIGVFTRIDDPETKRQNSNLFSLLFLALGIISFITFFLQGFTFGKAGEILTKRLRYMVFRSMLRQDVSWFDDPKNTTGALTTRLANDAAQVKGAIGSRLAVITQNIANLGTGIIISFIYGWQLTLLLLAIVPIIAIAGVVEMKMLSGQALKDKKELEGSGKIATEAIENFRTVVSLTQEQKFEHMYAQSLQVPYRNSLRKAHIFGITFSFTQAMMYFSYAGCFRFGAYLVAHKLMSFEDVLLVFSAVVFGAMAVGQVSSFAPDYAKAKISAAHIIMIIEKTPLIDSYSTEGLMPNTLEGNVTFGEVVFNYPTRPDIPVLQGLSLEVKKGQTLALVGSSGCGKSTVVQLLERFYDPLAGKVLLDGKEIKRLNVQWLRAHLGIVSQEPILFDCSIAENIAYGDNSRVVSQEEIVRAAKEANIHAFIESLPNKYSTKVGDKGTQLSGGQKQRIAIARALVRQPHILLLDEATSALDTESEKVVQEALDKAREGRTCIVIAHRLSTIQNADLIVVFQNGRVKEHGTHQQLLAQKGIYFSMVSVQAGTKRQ

[8] = metabolic stability in liver microsomes, monkey; type: in vitro ADME; conditions: monkey hepatic microsomes, 30 minutes, n = 2
mGluR1 [9] = target: T1, mGluR1; test: mGluR1 occupancy experiment, non-labeled JNJ16259685 as tracer; type: in vivo; conditions: oral administration
[10] = metabolic stability in liver microsomes, rat; type: in vitro ADME; conditions: rat hepatic microsomes, 30 minutes, n = 2
[11] = calibrated Mouse Brain Uptake Assay; conditions: cMBUA
mGluR5 = mGluR5 (Rattus norvegicus, UniProt P31424); test: PET imaging, cross-reactivity with mGluR5 receptors; type: in vivo
mGluR5, sequence (P31424 21-1203): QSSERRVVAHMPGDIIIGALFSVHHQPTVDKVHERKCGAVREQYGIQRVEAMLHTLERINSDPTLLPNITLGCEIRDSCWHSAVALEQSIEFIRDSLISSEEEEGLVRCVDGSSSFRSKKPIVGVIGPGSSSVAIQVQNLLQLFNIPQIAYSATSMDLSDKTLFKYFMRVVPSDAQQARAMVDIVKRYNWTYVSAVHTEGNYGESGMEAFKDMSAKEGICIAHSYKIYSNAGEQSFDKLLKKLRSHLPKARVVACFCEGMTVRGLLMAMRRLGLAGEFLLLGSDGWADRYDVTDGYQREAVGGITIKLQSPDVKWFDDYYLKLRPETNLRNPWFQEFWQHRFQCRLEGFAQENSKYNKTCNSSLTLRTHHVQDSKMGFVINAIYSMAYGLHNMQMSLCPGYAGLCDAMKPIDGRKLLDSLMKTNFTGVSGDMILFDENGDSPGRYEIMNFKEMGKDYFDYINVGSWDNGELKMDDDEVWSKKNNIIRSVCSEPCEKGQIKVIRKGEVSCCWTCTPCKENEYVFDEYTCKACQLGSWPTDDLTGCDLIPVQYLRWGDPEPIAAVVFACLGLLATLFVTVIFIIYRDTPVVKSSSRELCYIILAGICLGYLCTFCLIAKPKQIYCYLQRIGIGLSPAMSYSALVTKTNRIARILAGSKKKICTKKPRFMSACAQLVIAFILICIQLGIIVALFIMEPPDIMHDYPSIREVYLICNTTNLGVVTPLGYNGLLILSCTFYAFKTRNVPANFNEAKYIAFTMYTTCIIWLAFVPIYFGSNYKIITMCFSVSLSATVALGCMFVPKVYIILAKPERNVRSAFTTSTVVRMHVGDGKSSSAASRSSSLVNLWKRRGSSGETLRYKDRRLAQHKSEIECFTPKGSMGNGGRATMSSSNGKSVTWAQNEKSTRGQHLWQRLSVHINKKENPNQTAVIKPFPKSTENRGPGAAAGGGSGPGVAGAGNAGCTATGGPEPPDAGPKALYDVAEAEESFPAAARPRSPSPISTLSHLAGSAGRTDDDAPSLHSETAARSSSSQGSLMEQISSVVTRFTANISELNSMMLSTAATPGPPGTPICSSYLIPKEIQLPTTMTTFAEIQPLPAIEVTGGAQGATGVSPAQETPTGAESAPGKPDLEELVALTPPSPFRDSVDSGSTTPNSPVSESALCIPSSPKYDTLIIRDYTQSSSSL

ABCG2 (BCRP) = ABCG2 (BCRP) (Mus musculus, UniProt Q7TMS5); conditions: wild type vs knock-out mice, PET
ABCB1 (P-gp) = conditions: wild type vs knock-out mice, PET
[12] = LogD7.4 measurement in octanol; type: physicochemical; conditions: n = 6
[13] = one hour at 37 °C
mGluR1 [14] = target: T1, mGluR1; test: PET imaging, specific binding in rat brain; type: in vivo; conditions: baseline vs blocked scans
[15] = reference compound; cited from earlier work
[16] = MDCK monolayers overexpressing human P-gp
[17] = rat brain, 30 minutes after injection
[18] = rat cerebellum, 30 minutes after injection
[19] = rat, 30 minutes after injection
[20] = tissue without blood, mean of two measurements

## COC1CCC(C(=O)c2ccc3nc4c(cc3c2)CCCO4)CC1 (stereo not drawn) [JNJ16259685]
mGluR1 [1]
  in vivo mGluR1 ED50: 1.4 ± 0.1 mg/kg

## COc1ccc(-c2nsc(NC(=O)[C@@H]3C[C@H]3C)c2C)cc1 [LY2428703]
[2]
  percent of compound metabolized: 79.5 ± 14.7%
[3]
  percent of compound metabolized: 65.0 ± 15.5%
mGluR1 [4]
  affinity for mGluR1 relative to mGluR5: > 10 fold
mGluR1 [5]
  affinity of LY2428703 relative to LSN2606428: about 20 fold
[6]
  tracer level in rat cerebellum: 330 % SUV
[7]
  clearance from brain, percent loss in concentration from five to 60 minutes: > 95%
  clearance from plasma, percent loss in concentration from five to 60 minutes: > 95%
Human P-gp; [16]
  B-A/A-B flux ratio: ~ 1.0
  P-gp substrate identification: not a P-gp substrate
Human P-gp; MDCK monolayers, n=8
  mass balance recovery: 108 ± 10%
  passive permeability coefficient: 62 ± 3 ×10⁻⁶ cm/s and 60 ×10⁻⁶ cm/s
[8]
  percent of compound metabolized: 90.1 ± 3.1%
mGluR1 [9]
  rat mGluR1 occupancy: dose-dependently occupied
[10]
  percent of compound metabolized: 91.1 ± 3.4%
[11]
  dose distributed to brain as percent of cardiac output: 84%
[11]; mouse
  blood-brain barrier permeability coefficient: 19 ×10⁻⁶ cm/s
[11]; mouse, over the 10-fold range of doses
  percent of dose delivered to the brain: 1.2–1.6% and 1.6 ± 0.2%

## Cc1nc(C#Cc2cccnc2)cs1 [MTEP, 3-((2-Methyl-4-thiazolyl)ethynyl)pyridine, reference compound]
mGluR5; 5 mg/kg, rat, n=2
  effect of pretreatment on forebrain uptake of 11C-LY2428703: not affected

## Cc1c(-c2ccc(O[11CH3])cc2)nsc1NC(=O)[C@@H]1C[C@H]1C [^11C-LY2428703]
ABCG2 (BCRP)
  substrate for ABCG2 transporter at the blood-brain barrier: not a substrate
ABCB1 (P-gp)
  substrate for ABCB1 transporter at the blood-brain barrier: not a substrate
[12]
  LogD7.4: 4.02 ± 0.09
mGluR5; rats pretreated with MTEP 5 mg/kg
  affinity for mGluR5s in vivo (PET): negligible affinity
cerebellum/brain, cerebellum/plasma, brain/plasma
  regional concentration ratios of the radiometabolite: < 1.0
[17]
  parent radioligand, % of brain radioactivity: 82.7%
  radiometabolite, % of brain radioactivity: 17.2%
[18]
  parent radioligand, % of cerebellar radioactivity: 96.2% and > 96%
  radiometabolite, % of cerebellar radioactivity: ~ 3.5% and 3.7% and 3–4%
Rat plasma, 30 minutes after injection
  parent radioligand, % of plasma radioactivity: 75%
[19]
  %SUV concentration of parent in brain: 49 %SUV
  %SUV concentration of parent in cerebellum: 156 %SUV
  %SUV concentration of parent in plasma: 122 %SUV
  %SUV concentration of parent in urine: 2.7 %SUV
  %SUV concentration of the major radiometabolite in brain: 10.2 %SUV
  %SUV concentration of the major radiometabolite in cerebellum: 6.1 %SUV
  %SUV concentration of the major radiometabolite in plasma: 38.5 %SUV
  %SUV concentration of the major radiometabolite in urine: 161 %SUV
  parent concentration ratio brain/plasma: < 1.0
  parent concentration ratio cerebellum/brain: 3.2 and 3.2–3.5
  parent concentration ratio cerebellum/plasma: 1.3
[20]
  parent radioligand in brain: 48 %SUV
  parent radioligand in cerebellum: 169 %SUV
  parent radioligand, % of brain activity: 82.5%
  parent radioligand, % of cerebellar activity: 95.8%
  radiometabolite in brain: 9.5 %SUV
  radiometabolite in cerebellum: 5.6 %SUV
  radiometabolite, % of brain activity: 16.5%
  radiometabolite, % of cerebellar activity: 3.3%
[13]
  stability in rat whole blood and brain homogenates: no biotransformation products were detected
mGluR1 [14]
  PET signal in rat cerebellum: large specific and displaceable signal

## [3H]O[3H] [tritiated water]
[15]
  brain levels, percent of the dose: 1.9 ± 0.2%
